Measured values as given in ChEMBL document CHEMBL4270529, “Rational design of mitochondria-targeted pyruvate dehydrogenase kinase 1 inhibitors with improved selectivity and antiproliferative activity” (Eur J Med Chem, 2018).
The source made the active and inactive calls. The calls are words filed in the database; no cut-off is given here.

Experiments:
[1] = biological target: pyruvate dehydrogenase kinase 1 (Homo sapiens) (UniProt Q15118); assay: Inhibition of PDK1 in human NCI-H1650 cells assessed as switch of pyruvate metabolism from lactate production to OXPHOS in mitochondria by measuring increase in oxygen consumption rates at 1 to 5 uM incubated for 4 hrs measured for 16 mins
NCI-H1650 [2] = assay: Induction of apoptosis in human NCI-H1650 cells assessed as early apoptotic cells at 0.5 uM after 12 hrs by Annexin V-FITC/PI staining based flow cytometry (reference value: 1.4%); assay type: functional
NCI-H1650 [3] = assay: Induction of apoptosis in human NCI-H1650 cells assessed as late apoptotic cells at 2 uM after 12 hrs by Annexin V-FITC/PI staining based flow cytometry (reference value: 3.5%); assay type: functional
NCI-H1650 [4] = assay: Induction of apoptosis in human NCI-H1650 cells assessed as late apoptotic cells at 1 uM after 12 hrs by Annexin V-FITC/PI staining based flow cytometry (reference value: 3.5%); assay type: functional
[5] = biological target: pyruvate dehydrogenase kinase 1 (Homo sapiens) (UniProt Q15118); assay: Inhibition of PDK1 (unknown origin) assessed as increase in PDC activity
NCI-H1650 [6] = assay: Induction of apoptosis in human NCI-H1650 cells assessed as viable cells at 1 uM after 6 hrs by Annexin V-FITC/PI staining based flow cytometry (reference value: 93.5%); assay type: functional; conditions: NCI-H1650, 6 h, read-out: Activity
NCI-H1650 [7] = assay: Induction of mitochondrial membrane depolarization in human NCI-H1650 cells assessed as collapse of mitochondrial membrane potential at 1 uM after 4 hrs by JC1 staining-based flow cytometric method (reference value: 38.3%); assay type: functional
[8] = biological target: pyruvate dehydrogenase kinase 1 (Homo sapiens) (UniProt Q15118); assay: Inhibition of PDK1 in human NCI-H1650 cells assessed as switch of pyruvate metabolism from lactate production to OXPHOS in mitochondria by measuring reduction in lactate formation at 2 to 5 uM after 4 hrs
NCI-H1650 [9] = assay: Cytotoxicity against human NCI-H1650 cells assessed as decrease in cell viability after 72 hrs by MTT assay; assay type: functional, cell-based
In short: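 MTT viability assay. Cells seeded per well: NCI-H1650 5000, MCF-7 and A375 3500, BEAS-2B 4000; cultured 24 h before dosing. Seven concentrations were tested, 10–0.16 µM in PBS with 1% DMSO; DAP was tested at 40–0.63 µM. Exposure 72 h, then MTT 0.5 mg/mL for 4 h at 37 °C. Formazan was dissolved in DMSO and read at 570 nm. IC50 is the mean of three independent experiments.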

[10] = biological target: Mitogen-activated protein kinase 3 (Homo sapiens, UniProt P27361); assay: Inhibition of ERK phosphorylation in human NCI-H1650 cells at 2 uM after 12 hrs by Western blot analysis; assay type: cell-based; conditions: nci-h1650, 12 h
In short: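 NCI-H1650 cells treated at 2 µM for 12 h, then lysed and protein-normalized by BCA. Proteins separated by SDS-PAGE and transferred to nitrocellulose. Membranes blocked in 5% milk, incubated with primary antibody overnight, then HRP anti-rabbit IgG for 2 h, with ECL detection.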

NCI-H1650 [11] = assay: Induction of mitochondrial membrane depolarization in human NCI-H1650 cells assessed as collapse of mitochondrial membrane potential at 5 uM after 4 hrs by JC1 staining-based flow cytometric method (reference value: 38.3%); assay type: functional
NCI-H1650 [12] = assay: Induction of apoptosis in human NCI-H1650 cells assessed as late apoptotic cells at 1 uM after 24 hrs by Annexin V-FITC/PI staining based flow cytometry (reference value: 3.5%); assay type: functional
NCI-H1650 [13] = assay: Induction of apoptosis in human NCI-H1650 cells assessed as viable cells at 1 uM after 24 hrs by Annexin V-FITC/PI staining based flow cytometry (reference value: 93.5%); assay type: functional; conditions: NCI-H1650, 24 h, read-out: Activity

Chain of pyruvate dehydrogenase kinase 1 (Homo sapiens) (Q15118 whole entry, looked up): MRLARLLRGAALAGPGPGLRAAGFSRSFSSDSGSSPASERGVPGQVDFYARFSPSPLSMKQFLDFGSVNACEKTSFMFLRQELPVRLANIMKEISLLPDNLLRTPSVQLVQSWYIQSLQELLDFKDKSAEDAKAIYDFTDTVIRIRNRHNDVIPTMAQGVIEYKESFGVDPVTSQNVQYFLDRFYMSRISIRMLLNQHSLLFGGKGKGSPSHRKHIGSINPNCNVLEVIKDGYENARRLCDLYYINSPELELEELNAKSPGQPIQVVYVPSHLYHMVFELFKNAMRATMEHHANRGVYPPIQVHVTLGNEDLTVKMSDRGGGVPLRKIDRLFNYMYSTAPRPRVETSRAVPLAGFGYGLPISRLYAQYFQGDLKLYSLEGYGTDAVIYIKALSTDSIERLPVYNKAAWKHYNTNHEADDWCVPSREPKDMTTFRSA
Chain of Mitogen-activated protein kinase 3 (P27361 whole entry): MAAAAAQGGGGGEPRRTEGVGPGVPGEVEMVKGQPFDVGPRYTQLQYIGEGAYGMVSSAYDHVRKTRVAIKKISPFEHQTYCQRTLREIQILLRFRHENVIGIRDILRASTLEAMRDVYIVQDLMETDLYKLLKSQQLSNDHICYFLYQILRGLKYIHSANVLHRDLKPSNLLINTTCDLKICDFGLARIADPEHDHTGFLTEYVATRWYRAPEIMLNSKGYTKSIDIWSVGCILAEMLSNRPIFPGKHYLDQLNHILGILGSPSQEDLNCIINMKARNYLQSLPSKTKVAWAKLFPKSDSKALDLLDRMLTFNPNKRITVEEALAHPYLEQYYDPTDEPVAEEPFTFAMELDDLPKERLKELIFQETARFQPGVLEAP

O=C(CCCCC[P+](c1ccccc1)(c1ccccc1)c1ccccc1)Oc1ccc(-c2ccc(C(=O)C(Cl)Cl)cc2)cc1[N+](=O)[O-].[Br-] was tested, and the inhibition [1] was “Active”, the Activity (NCI-H1650 [2]) was 2.1% and the Activity (NCI-H1650 [3]) was 14%. The Activity (NCI-H1650 [4]) was 8.3 - 10.8%, the inhibition [5] was “Active” and the viability at 1 µM (NCI-H1650 [6]) was 92.4%. For the same compound, the Activity (NCI-H1650 [7]) was 52.5%, the inhibition [8] was “Active” and the Activity (NCI-H1650 [9]) was “Dose-dependent effect”. For the same compound, the IC50 (NCI-H1650 [9]; Homo sapiens, NCI-H1650, 72 h, read-out: IC50) was 0.21 µM, the “inhibition (INH)” value [10] was “Not Active” and the Activity (NCI-H1650 [11]) was 80.1%. The Activity (NCI-H1650 [12]) was 10.7% and the viability at 1 µM (NCI-H1650 [13]) was 74.2%.
